Laboratory results published in ChEMBL document CHEMBL4665761, “Optimizing the Benefit/Risk of Acetyl-CoA Carboxylase Inhibitors through Liver Targeting” (J Med Chem, 2020).
In brackets after ≈: the same amount, converted by molar mass. Activity calls are given as the source filed them. The rule behind the calls is not given here.

Columns and labels:
[1] = test system: Rattus norvegicus; test: Effect on triglyceride accumulation in Sprague-Dawley rat high fat dietary model at 10 mg/kg, po assessed as reduction in triglyceride level after 42 days by XPT clinical analyzer; type: functional, organism-based; conditions: time 42.0 day
Method in brief: (§1)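 High-fat-diet-fed Sprague-Dawley rats dosed orally for 42 days, with chow-fed and vehicle controls, n = 10 per group. Read-out is hepatic triglyceride, reported as mean ± SEM.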

[2] = test system: Rattus norvegicus; test: Effect on triglyceride accumulation in po dosed Sprague-Dawley rat high fat dietary model assessed as reduction in triglyceride level after 42 days by XPT clinical analyzer; type: functional, organism-based; conditions: time 42.0 day; method in brief: as §1
[3] = organism: Homo sapiens; test: Inhibition of ACC (unknown origin) at 100 uM
[4] = test system: Rattus norvegicus; test: Inhibition of DNL in po dosed Sprague-Dawley rat assessed as reduction in DNL level in liver pretreated with one hr followed by [14C]-acetate treatment and measured after 1 hr; type: functional, organism-based
Method in brief: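 Sprague-Dawley rats given single oral doses of 0.03–300 mg/kg in 0.5% methyl cellulose vehicle, n = 16 per dose. Read-out is incorporation of 14C-acetate into lipids in liver, bone marrow and lung, measured at 2 h post-dose relative to vehicle. Data are mean ± SEM. EC50 is reported with a 95% confidence interval.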

[5] = biological target: Acetyl-CoA carboxylase 2 (Homo sapiens, UniProt O00763); test: Inhibition of recombinant human ACC2 using acetyl coA as substrate incubated for 1 hr by transcreener fluorescence polarization assay
Method in brief: (§2)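 Recombinant human enzyme, Transcreener assay run per an earlier protocol. IC50 is the geometric mean of at least three replicates, also given as pIC50 ± SD.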

[6] = biological target: Acetyl-CoA carboxylase 1 (Homo sapiens, UniProt Q13085); test: Inhibition of recombinant human ACC1 using acetyl coA as substrate incubated for 1 hr by transcreener fluorescence polarization assay; method in brief: as §2
[7] = Apparent permeability in MCDKII-LE cells at 2 uM incubated for 30 mins; type: ADME, cell-based, Canis lupus familiaris, MDCKII-LE; conditions: dog, MDCK
Method in brief: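 MDCK-LE (low-efflux) cell monolayers with a 30 min pre-incubation. Read-out is apparent passive permeability (Papp, 10^-6 cm/s).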

[8] = organism: Rattus norvegicus; test: Fraction unbound in rat plasma by equilibrium dialysis method
[9] = Thermodynamic solubility of the compound at pH 6.5 after 24 hrs; type: physicochemical; conditions: buffer, read-out: Therm_solubility
[10] = Half life in Wistar-Hannover rat plasma at 1 mg/kg, iv and measured up to 24 hrs by LC/MS-MS analysis; type: ADME, organism-based
Method in brief: (§3)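 Male Wistar-Hannover rats (240–350 g) with jugular vein cannulas, dosed 1 mg/kg IV (2 mL/kg) or PO. IV vehicle was 10% DMSO/90% of 20% sulfobutylether-β-cyclodextrin in water, or 10% DMSO/30% PEG400/60% water. Plasma was analysed by LC-MS/MS. Parameters come from plasma concentration–time data, n = 2: Cmax observed directly, AUC0-24 by the linear trapezoidal rule, CL = IV dose/AUC, Vss = dose/(AUC × elimination rate constant).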

[11] = Clearance in Wistar-Hannover rat plasma at 1 mg/kg, iv and measured up to 24 hrs by LC/MS-MS analysis; type: ADME, organism-based; method in brief: as §3
[12] = Apparent volume of distribution at steady state in Wistar-Hannover rat plasma at 1 mg/kg, iv and measured up to 24 hrs by LC/MS-MS analysis; type: ADME, organism-based; conditions: read-out: Vdss(app); method in brief: as §3
[13] = biological target: T1, OATP1B1 (Homo sapiens, UniProt Q9Y6L6); test: Substrate activity at human OATP1B1 stably expressed in HEK293 cells assessed as ratio of total to passive cellular uptake at 1 to 3 uM incubated for 0.5 to 4 mins by LC/MS-MS analysis; type: ADME, cell-based; conditions: HEK293 cells stably expressing human OATP1B1, dose 1-3 µM, time 0.5-4 min
T1 sequence (Q9Y6L6 whole entry): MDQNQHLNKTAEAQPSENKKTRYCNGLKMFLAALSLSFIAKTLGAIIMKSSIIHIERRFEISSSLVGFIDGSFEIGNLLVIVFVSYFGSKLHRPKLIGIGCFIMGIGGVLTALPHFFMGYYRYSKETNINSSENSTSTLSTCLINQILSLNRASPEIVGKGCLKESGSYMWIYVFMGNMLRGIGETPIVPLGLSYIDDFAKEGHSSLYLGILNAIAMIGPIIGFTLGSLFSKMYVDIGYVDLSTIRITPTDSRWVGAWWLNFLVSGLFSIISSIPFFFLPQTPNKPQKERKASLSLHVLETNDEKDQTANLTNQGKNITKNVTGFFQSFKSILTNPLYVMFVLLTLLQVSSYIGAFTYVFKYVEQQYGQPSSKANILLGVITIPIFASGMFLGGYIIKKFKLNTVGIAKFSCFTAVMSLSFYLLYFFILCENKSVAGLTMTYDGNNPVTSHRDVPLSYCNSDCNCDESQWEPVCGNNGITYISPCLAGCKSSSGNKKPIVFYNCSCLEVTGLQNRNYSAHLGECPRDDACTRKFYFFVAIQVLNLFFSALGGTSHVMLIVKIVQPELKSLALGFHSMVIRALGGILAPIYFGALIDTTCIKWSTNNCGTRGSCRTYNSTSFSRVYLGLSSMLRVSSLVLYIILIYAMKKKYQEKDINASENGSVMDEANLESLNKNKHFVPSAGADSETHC
Method in brief: (§4)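 Stably transfected HEK293 cells and wild-type parental cells, cultured to confluency in DMEM with 10% heat-inactivated FBS and 5 µg/mL blasticidin. Uptake at 1–3 µM in HBSS/20 mM HEPES pH 7.4, 37 °C, 0.5–4.0 min. Cells washed in ice-cold buffer, lysed in MeOH, quantified by LC-MS/MS and normalized to protein. Ratio is transfected/parental uptake; >2 denotes substrate.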

[14] = biological target: T2, OATP1B3 (Homo sapiens, UniProt Q9NPD5); test: Substrate activity at human OATP1B3 stably expressed in HEK293 cells assessed as ratio of total to passive cellular uptake at 1 to 3 uM incubated for 0.5 to 4 mins by LC/MS-MS analysis; type: ADME, cell-based; conditions: HEK293 cells stably expressing human OATP1B3, dose 1-3 µM, time 0.5-4 min; method in brief: as §4
T2 sequence (Q9NPD5 whole entry): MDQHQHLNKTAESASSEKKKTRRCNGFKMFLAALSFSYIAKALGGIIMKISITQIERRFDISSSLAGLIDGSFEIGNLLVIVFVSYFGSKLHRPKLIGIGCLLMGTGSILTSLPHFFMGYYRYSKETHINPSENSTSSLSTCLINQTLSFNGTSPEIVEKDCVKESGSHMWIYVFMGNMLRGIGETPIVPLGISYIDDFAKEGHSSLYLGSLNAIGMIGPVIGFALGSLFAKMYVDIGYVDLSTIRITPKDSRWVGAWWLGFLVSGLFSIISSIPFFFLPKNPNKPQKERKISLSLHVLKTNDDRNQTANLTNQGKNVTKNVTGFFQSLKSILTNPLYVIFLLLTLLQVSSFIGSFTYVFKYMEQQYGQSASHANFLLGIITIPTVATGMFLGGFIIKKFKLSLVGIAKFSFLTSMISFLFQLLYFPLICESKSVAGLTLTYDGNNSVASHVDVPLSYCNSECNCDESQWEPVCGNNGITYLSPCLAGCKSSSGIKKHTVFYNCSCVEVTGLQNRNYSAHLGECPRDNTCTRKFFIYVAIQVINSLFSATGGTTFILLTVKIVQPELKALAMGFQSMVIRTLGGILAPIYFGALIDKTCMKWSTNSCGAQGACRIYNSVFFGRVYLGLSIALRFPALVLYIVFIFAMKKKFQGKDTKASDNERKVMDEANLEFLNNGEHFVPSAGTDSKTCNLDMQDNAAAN

[15] = Octanol-water partition coefficient, logD of compound at pH 7.4 at 0.5 to 2 mg incubated for 1 hr by HPLC based shake-flask method; type: physicochemical; conditions: dose 0.5-2 mg
Method in brief: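 Shake-flask octanol/water partition at pH 7.4.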

[16] = AUC (0 to 24 hrs) in Wistar-Hannover rat plasma at 1 mg/kg, iv and measured up to 24 hrs by LC/MS-MS analysis; type: ADME, organism-based; design: route intravenous, dose 1 mg/kg, time <=24
Method in brief: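 Male Wistar-Hannover rats (240–350 g) with jugular vein cannulas were given 1 mg/kg IV at 2 mL/kg. Vehicle, depending on compound, was 10% DMSO/90% of 20% sulfobutylether-β-cyclodextrin in water or 10% DMSO/30% PEG400/60% water. AUC0–24 came from plasma concentration–time data by the linear trapezoidal rule, averaged for n = 2. Lower detection limit was 1 ng/mL.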

[17] = Thermodynamic solubility of the compound at pH 7.4 after 24 hrs; type: physicochemical; conditions: buffer, read-out: Therm_solubility
[18] = Metabolic intrinsic clearance in human hepatocytes assessed per million cells incubated for 2 hrs; type: ADME, cell-based, Hepatocyte; conditions: read-out: CLH
Method in brief: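 Cryopreserved human hepatocytes incubated for 2 h. In vitro half-lives scaled to intrinsic clearance, expressed per 10^6 cells.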

[19] = Thermodynamic solubility of the compound at pH 1.2 after 24 hrs; type: physicochemical; conditions: buffer, read-out: Therm_solubility
[20] = Cmax in Wistar-Hannover rat plasma at 4 mg/kg, po and measured up to 24 hrs by LC/MS-MS analysis; type: ADME, organism-based; design: route oral, dose 4 mg/kg, time <=24
[21] = Fraction unbound in rat liver by equilibrium dialysis method
[22] = Ratio of drug uptake in Wistar-Hannover rat unbound liver to plasma concentration at 10 mg/kg, po hydrochloride salt form of compound after 6 hrs by LC/MS-MS analysis; type: ADME, organism-based; conditions: liver and plasma
Method in brief: (§5)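 Male Wistar-Hannover rats (n = 2 or 3) dosed orally as a suspension in 0.5% methyl cellulose with 0.1% Tween 80. Plasma and liver sampled 6 h post-dose. Kp is total liver/plasma; Kpu,u uses unbound fractions from equilibrium dialysis of plasma and liver.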

[23] = Drug uptake in Wistar-Hannover rat liver at 10 mg/kg, po using hydrochloride salt form of compound after 6 hrs by LC/MS-MS analysis; type: ADME, organism-based; conditions: read-out: Drug uptake
Method in brief: (§6)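 Male Wistar-Hannover rats, n = 2 or 3, given an oral suspension in 0.5% methyl cellulose with 0.1% Tween 80; one compound was dosed as the HCl salt. Total plasma and liver concentrations were measured 6 h post-dose. Kp = liver/plasma total concentration. Kpu,u uses fu values from equilibrium dialysis.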

[24] = Ratio of drug uptake in Wistar-Hannover rat liver to plasma at 10 mg/kg, po hydrochloride salt form of compound after 6 hrs by LC/MS-MS analysis; type: ADME, organism-based; conditions: liver and plasma; method in brief: as §5
[25] = Drug uptake in Wistar-Hannover rat assessed as plasma concentration at 10 mg/kg, po hydrochloride salt form of compound after 6 hrs by LC/MS-MS analysis; type: ADME, organism-based; method in brief: as §6

Sequence of Acetyl-CoA carboxylase 2 (O00763 whole entry): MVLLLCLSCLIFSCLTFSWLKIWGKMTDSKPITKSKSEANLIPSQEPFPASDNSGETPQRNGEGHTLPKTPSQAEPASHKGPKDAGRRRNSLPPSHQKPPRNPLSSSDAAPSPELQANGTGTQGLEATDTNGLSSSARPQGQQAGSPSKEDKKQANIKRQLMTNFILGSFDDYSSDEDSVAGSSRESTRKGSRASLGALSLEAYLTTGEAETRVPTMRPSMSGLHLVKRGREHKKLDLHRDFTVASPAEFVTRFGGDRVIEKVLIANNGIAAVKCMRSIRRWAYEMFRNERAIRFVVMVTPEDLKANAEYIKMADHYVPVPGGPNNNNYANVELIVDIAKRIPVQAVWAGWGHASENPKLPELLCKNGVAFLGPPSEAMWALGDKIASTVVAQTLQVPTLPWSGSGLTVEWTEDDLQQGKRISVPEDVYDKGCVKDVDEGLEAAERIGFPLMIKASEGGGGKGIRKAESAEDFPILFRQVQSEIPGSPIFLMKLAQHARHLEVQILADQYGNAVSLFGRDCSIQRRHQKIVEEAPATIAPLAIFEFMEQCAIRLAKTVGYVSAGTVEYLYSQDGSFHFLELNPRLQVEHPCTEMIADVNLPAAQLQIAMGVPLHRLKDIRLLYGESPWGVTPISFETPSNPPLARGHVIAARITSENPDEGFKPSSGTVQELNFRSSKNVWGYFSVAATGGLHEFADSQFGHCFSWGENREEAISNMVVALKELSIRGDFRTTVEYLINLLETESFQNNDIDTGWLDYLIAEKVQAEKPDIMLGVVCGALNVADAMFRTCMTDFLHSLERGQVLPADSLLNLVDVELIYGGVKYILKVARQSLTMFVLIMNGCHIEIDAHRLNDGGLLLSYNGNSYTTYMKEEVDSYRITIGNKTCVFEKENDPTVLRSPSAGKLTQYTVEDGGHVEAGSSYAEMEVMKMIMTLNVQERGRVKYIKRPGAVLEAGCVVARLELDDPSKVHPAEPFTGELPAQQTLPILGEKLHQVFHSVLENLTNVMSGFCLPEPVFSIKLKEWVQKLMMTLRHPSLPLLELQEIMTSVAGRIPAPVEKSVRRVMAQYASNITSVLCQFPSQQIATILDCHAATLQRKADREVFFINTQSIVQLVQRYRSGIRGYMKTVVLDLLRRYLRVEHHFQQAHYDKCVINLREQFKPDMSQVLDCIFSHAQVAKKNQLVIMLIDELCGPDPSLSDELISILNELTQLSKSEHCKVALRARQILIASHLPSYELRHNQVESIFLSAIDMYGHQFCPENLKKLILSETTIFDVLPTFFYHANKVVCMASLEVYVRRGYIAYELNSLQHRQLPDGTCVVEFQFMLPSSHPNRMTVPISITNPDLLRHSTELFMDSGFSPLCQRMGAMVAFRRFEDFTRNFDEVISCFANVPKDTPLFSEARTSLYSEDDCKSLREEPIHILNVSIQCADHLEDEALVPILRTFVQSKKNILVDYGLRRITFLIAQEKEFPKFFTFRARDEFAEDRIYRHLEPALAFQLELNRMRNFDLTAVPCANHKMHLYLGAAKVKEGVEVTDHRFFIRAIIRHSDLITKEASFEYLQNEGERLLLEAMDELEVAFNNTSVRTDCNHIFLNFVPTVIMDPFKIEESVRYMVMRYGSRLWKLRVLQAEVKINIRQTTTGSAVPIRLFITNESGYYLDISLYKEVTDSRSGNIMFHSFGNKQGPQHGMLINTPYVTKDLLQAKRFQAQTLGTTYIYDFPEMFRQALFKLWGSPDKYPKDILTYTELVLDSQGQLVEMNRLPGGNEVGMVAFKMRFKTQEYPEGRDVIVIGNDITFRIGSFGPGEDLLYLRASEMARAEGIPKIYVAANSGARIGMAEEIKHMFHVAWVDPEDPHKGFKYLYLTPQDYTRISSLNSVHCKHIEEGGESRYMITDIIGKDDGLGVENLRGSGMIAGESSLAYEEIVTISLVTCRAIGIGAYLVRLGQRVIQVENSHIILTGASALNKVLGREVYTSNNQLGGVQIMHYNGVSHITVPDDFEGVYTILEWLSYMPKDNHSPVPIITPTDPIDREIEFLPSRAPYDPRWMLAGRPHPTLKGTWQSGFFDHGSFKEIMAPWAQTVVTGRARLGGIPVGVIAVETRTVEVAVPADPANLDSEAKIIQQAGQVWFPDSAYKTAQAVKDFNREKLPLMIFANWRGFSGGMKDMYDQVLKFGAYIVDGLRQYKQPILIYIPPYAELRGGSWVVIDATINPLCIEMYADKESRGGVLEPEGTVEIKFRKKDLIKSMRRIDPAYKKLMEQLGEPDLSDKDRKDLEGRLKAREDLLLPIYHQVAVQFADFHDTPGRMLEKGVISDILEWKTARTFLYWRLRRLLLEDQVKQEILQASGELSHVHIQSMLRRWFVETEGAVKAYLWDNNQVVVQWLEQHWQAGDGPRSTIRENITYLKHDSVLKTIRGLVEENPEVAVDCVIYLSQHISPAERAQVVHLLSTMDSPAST

Row | Structure (SMILES) | IC50 [5] [nM] | IC50 [6] [nM] | Papp at 0.5 h, 2 µM [7] [×10⁻⁶ cm/s] | logD at 1 h [15] | other results
1 | COc1cc(C(=O)N2CCC3(CC2)CC(=O)c2c(cnn2C(C)C)C3)cc(-c2ccc(C(=O)O)cc2)n1 | – | – | – | – | Activity [1]: Active; Activity [2]: Dose-dependent effect; inhibition [3]: inactive; inhibition [4]: Dose-dependent effect
2 | CC(C)(C)n1cc2c(n1)C(=O)CC1(CCN(C(=O)c3cccc(-c4cccc(C(=O)O)c4)c3)CC1)O2 | 200 | 1500 | 1.3 | – | –
3 | CC(C)(C)n1cc2c(n1)C(=O)CC1(CCN(C(=O)c3ccc4[nH]nc(C(=O)O)c4c3)CC1)O2 | 33 | 130 | < 0.4 | – | –
4 | CC(C)n1ncc2c1C(=O)CC1(CCN(C(=O)c3cc(-c4ccc(C(=O)O)cc4)nc(N(C)C)c3)CC1)C2 | 5.6 | 7.7 | 13 | 1.4 | fraction unbound [8]: 0.057; solubility thermodynamic at 24 h [9]: 3 µM (≈ 1.55 µg/mL); half-life [10]: 7.5 h; clearance [11]: 31.3 mL/min/kg; Vd [12]: 5.2 L/kg; uptake ratio at up to 3 µM [13]: 2.1; uptake ratio at up to 3 µM [14]: 1.4; AUC(0-t) [16]: 519 ng·h/mL; solubility thermodynamic at 24 h [17]: 13 µM (≈ 6.7 µg/mL); hepatocyte CLint [18]: < 3 µL/min/1e6 cells; solubility thermodynamic at 24 h [19]: 2 µM (≈ 1.03 µg/mL); Cmax [20]: < 1 ng/mL; fraction unbound [21]: 0.026
5 | Cc1nc2cc(C(=O)N3CCC4(CC3)CC(=O)c3c(c(C(=O)O)nn3C(C)C)C4)ccc2[nH]1 | 1200 | 12000 | 0.5 | – | –
6 | CC(C)(C)n1cc2c(n1)C(=O)CC1(CCN(C(=O)c3cccc(-c4ccc(C(=O)O)cc4)c3)CC1)O2 | 92 | 440 | 2.5 | – | –
7 | CC(C)n1ncc2c1C(=O)CC1(CCN(C(=O)c3cc(-c4ccc(C(=O)O)cc4)nc(N(C)C)c3)CC1)C2.Cl | – | – | – | – | Kp uu at 6 h [22]: 79; concentration at 6 h [23]: 9920 ng/mL; Kp at 6 h [24]: 173; concentration at 6 h [25]: 57.4 ng/mL
8 | CC(C)(C)n1cc2c(n1)C(=O)CC1(CCN(C(=O)c3ccnc(-c4ccc(C(=O)O)cc4)c3)CC1)O2 | 190 | 1100 | – | -0.4 | –
9 | CN(C)c1cc(C(=O)N2CCC3(CC2)CC(=O)c2nn(C(C)(C)C)cc2O3)cc(-c2ccc(C(=O)O)cc2)n1 | 9.4 | 17 | 0.5 | 0.8 | hepatocyte CLint [18]: 7.5 µL/min/1e6 cells
